{"source": "paper PMC10042892", "about": "(Clinical Pharmacokinetics, 2023)", "key": {"[1]": {"test": "Subgroup analysis for letrozole PK by renal function", "assay_type": "in vivo, human", "conditions": "X2107 and MONALEESA-7, no moderate RI available, data on file"}, "[2]": {"conditions": "cited from earlier work"}, "[3]": {"conditions": "pharmacokinetic data; cited from earlier work"}, "[4]": {"system": "plasma protein", "conditions": "cited from earlier work"}, "[5]": {"conditions": "cited from earlier work", "remark": "listed apart in the source"}, "[6]": {"conditions": "baseline eGFR as a continuous covariate; patients; cited from earlier work"}, "[7]": {"conditions": "cited from earlier work", "remark": "listed apart in the source"}, "[8]": {"system": "non-cancer subjects", "test": "Study A2116: safety", "assay_type": "in vivo, human", "conditions": "single 400-mg dose", "how_it_was_run": "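Phase I, open-label, multicenter, parallel-group, two-part study. Single oral 400-mg dose in non-cancer subjects with varying renal impairment vs matched normal-function subjects. Part I enrolled normal function, severe RI and ESRD not on dialysis.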"}, "[9]": {"assay_type": "in vivo, human", "conditions": "for Increase in AUCinf compared with normal renal function / Increase in Cmax compared with normal renal function: single 400-mg dose; for Exposure of metabolite higher compared with normal renal function: single 400-mg dose of ribociclib"}, "[10]": {"system": "patients with advanced breast cancer", "test": "Patient subgroup safety analysis by renal function", "assay_type": "in vivo, human", "conditions": "for AEs leading to discontinuations / Dose modifications owing to renal toxicity / Incidence of thrombocytopenia / On-treatment deaths / QT interval prolongation events: ribociclib group", "how_it_was_run": "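Safety by renal function group in X2107, MONALEESA-2, MONALEESA-3 and MONALEESA-7 (NSAI only). Starting dose 600 mg, 3 weeks on/1 week off. Drug-related AEs were managed by reducing to 400 or 200 mg. Patients with severe RI were excluded from these studies.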"}, "[11]": {"system": "patients with advanced breast cancer", "test": "Patient subgroup efficacy analysis", "assay_type": "in vivo, human", "conditions": "for PFS HR (95% CI) RIB vs PBO: Cox proportional-hazards model stratified by study; for Median PFS (95% CI): Kaplan–Meier, local investigator's assessment", "how_it_was_run": "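Pooled data: MONALEESA-2 (full analysis set), MONALEESA-3 (first-line patients) and MONALEESA-7 (NSAI only). Starting dose 600 mg, 3 weeks on/1 week off. Severe RI was excluded. PFS by local investigator assessment. Median PFS by Kaplan–Meier; hazard ratio from a Cox proportional-hazards model stratified by study.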"}, "[12]": {"conditions": "cited from earlier work", "remark": "listed apart in the source"}}, "note": "Read-outs that look alike come from different tables or passages of the source."}
{"smiles": "N#Cc1ccc(C(c2ccc(C#N)cc2)n2cncn2)cc1", "note": "[letrozole]", "values": [{"measurement": "PK between normal renal function and mild RI", "setting": "[1]", "value": "comparable PK"}]}
{"smiles": "CN(C)C(=O)c1cc2cnc(Nc3ccc(N4CCNCC4)cn3)nc2n1C1CCCC1", "note": "[ribociclib]", "values": [{"measurement": "Intestinal excretion", "setting": "[2]", "value": "~8", "unit": "%"}, {"measurement": "Renal excretion", "setting": "[2]", "value": "around 7%"}, {"measurement": "Contribution of renal clearance, share of overall elimination routes", "setting": "[2]; human absorption, distribution, metabolism, and excretion study", "value": 7, "unit": "%"}, {"measurement": "Hepatic elimination, share of overall pathways", "setting": "[2]; in humans", "value": 84, "unit": "%"}, {"measurement": "Drug–drug interactions with NSAIs (letrozole and anastrozole) or fulvestrant", "setting": "[3]", "value": "no drug–drug interactions"}, {"measurement": "Protein binding", "setting": "[4]", "value": 70, "unit": "%"}, {"measurement": "Mean effective half-life", "setting": "[5]; at 600 mg", "value": "33 to 54", "unit": "h"}, {"measurement": "Oral clearance in patients with cancer versus non-cancer subjects", "setting": "[5]", "value": "generally lower oral clearance"}, {"measurement": "Dose proportionality of exposure", "setting": "[5]; dose range of 50–1200 mg", "value": "slightly over-proportional increases in exposure"}, {"measurement": "Time to maximum observed plasma drug concentration", "setting": "[5]; previous PK analyses", "value": "1 to 5", "unit": "h"}, {"measurement": "Effect of RI on PK in covariate analysis", "setting": "[6]", "value": "not affected by RI"}, {"measurement": "Exposure compared with subjects with normal hepatic function", "setting": "[7]; mild hepatic impairment", "value": "similar"}, {"measurement": "Increase in exposure compared with normal hepatic function", "setting": "[7]; moderate and severe HI", "value": "approximately 30%"}, {"measurement": "Maximal increase in exposure", "setting": "[7]; severe HI", "value": 1.3, "unit": "fold"}, {"measurement": "Subjects with at least one AE", "setting": "[8]; all cohorts", "value": 31.6, "unit": "%"}, {"measurement": "Subjects with treatment-related AEs", "setting": "[8]; all cohorts", "value": 15.8, "unit": "%"}, {"measurement": "Changes from baseline in hematology, chemistry, vital signs, or electrocardiograms", "setting": "[8]; any of the cohorts", "value": "No clinically meaningful changes from baseline"}, {"measurement": "Ae0-144h Geo-mean (amount excreted into the urine from time 0 to 144 h)", "setting": "[9]; ESRD, N = 3, single oral dose of ribociclib at 400 mg, Part I and II", "value": 8.11, "unit": "mg"}, {"measurement": "Renal clearance as share of the apparent clearance", "setting": "[9]; Study A2116", "value": "around 5%"}, {"measurement": "Increase in AUCinf compared with normal renal function", "setting": "[9]; mild RI", "value": 62, "unit": "%"}, {"measurement": "Increase in Cmax compared with normal renal function", "setting": "[9]; mild RI", "value": 80, "unit": "%"}, {"measurement": "Increase in AUCinf compared with normal renal function", "setting": "[9]; moderate RI", "value": 94, "unit": "%"}, {"measurement": "Increase in Cmax compared with normal renal function", "setting": "[9]; moderate RI", "value": 79, "unit": "%"}, {"measurement": "Increase in AUCinf compared with normal renal function", "setting": "[9]; severe RI", "value": 167, "unit": "%"}, {"measurement": "Increase in Cmax compared with normal renal function", "setting": "[9]; severe RI", "value": 130, "unit": "%"}, {"measurement": "Median time to the first dose reduction", "setting": "[10]; across renal function cohorts, patients with dose reductions", "value": "12.0–12.9 weeks"}, {"measurement": "AEs of torsade de pointes", "setting": "[10]; patients with ABC", "value": "No AEs of torsade de pointes were reported"}, {"measurement": "Median time to first occurrence of QTcF value > 480 ms and an increase from baseline of >60 ms", "setting": "[10]; patients with ABC", "value": 15, "unit": "days"}, {"measurement": "AEs leading to discontinuations", "setting": "[10]; mild RI", "value": 16.0, "unit": "%"}, {"measurement": "Dose modifications owing to renal toxicity", "setting": "[10]; mild RI", "value": 2.5, "unit": "%"}, {"measurement": "Incidence of thrombocytopenia", "setting": "[10]; mild RI", "value": 11.0, "unit": "%"}, {"measurement": "On-treatment deaths", "setting": "[10]; mild RI", "value": 1.3, "unit": "%"}, {"measurement": "QT interval prolongation events", "setting": "[10]; mild RI", "value": 10.3, "unit": "%"}, {"measurement": "AEs leading to discontinuations", "setting": "[10]; moderate RI", "value": 25.4, "unit": "%"}, {"measurement": "Dose modifications owing to renal toxicity", "setting": "[10]; moderate RI", "value": 3.8, "unit": "%"}, {"measurement": "Incidence of thrombocytopenia", "setting": "[10]; moderate RI", "value": 13.8, "unit": "%"}, {"measurement": "On-treatment deaths", "setting": "[10]; moderate RI", "value": 5.4, "unit": "%"}, {"measurement": "QT interval prolongation events", "setting": "[10]; moderate RI", "value": 10.0, "unit": "%"}, {"measurement": "AEs leading to discontinuations", "setting": "[10]; normal function", "value": 10.1, "unit": "%"}, {"measurement": "Dose modifications owing to renal toxicity", "setting": "[10]; normal renal function", "value": 0.7, "unit": "%"}, {"measurement": "Incidence of thrombocytopenia", "setting": "[10]; normal renal function", "value": 7.0, "unit": "%"}, {"measurement": "On-treatment deaths", "setting": "[10]; normal renal function", "value": 1.4, "unit": "%"}, {"measurement": "QT interval prolongation events", "setting": "[10]; normal renal function", "value": 6.4, "unit": "%"}, {"measurement": "PFS HR (95% CI) RIB vs PBO", "setting": "[11]; mild renal impairment", "value": 0.57}, {"measurement": "Median PFS (95% CI)", "setting": "[11]; mild renal impairment", "value": 24.8, "unit": "months"}, {"measurement": "PFS HR (95% CI) RIB vs PBO", "setting": "[11]; moderate renal impairment", "value": 0.64}, {"measurement": "Median PFS (95% CI)", "setting": "[11]; moderate renal impairment", "value": 22.2, "unit": "months"}, {"measurement": "PFS HR (95% CI) RIB vs PBO", "setting": "[11]; normal renal function", "value": 0.58}, {"measurement": "Median PFS (95% CI)", "setting": "[11]; normal renal function", "value": 23.8, "unit": "months"}]}
{"smiles": "CNC(=O)c1cc2cnc(Nc3ccc(N4CCNCC4)cn3)nc2n1C1CCCC1", "note": "[LEQ803]", "values": [{"measurement": "Contribution to the pharmacological activity in vivo", "setting": "[12]", "value": "no clinically relevant contribution to the pharmacological activity in vivo"}, {"measurement": "Exposure of metabolite higher compared with normal renal function", "setting": "[9]; mild RI", "value": 32, "unit": "%"}, {"measurement": "Exposure of metabolite higher compared with normal renal function", "setting": "[9]; moderate RI", "value": 47, "unit": "%"}, {"measurement": "Exposure of metabolite higher compared with normal renal function", "setting": "[9]; severe RI", "value": 80, "unit": "%"}]}
